Only some compounds are listed: those with a hit (about 4.5% of all), similar ones and a draw of the others.
OX1R antag-1 – human HCRTR1 antagonism; CHO/OX1R cells, Fluo-8 calcium fluorescence, orexin A; inhibition, % at 5 µM; hit rate 0.43% among 330,000; AID 434989;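 active = inhibition above its plate's threshold, mean inhibition of all tested compounds on the plate plus 3 SD, cut at about 37% in these data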;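 also: 0% = orexin A challenge wells and 100% = SB-334867-A antagonist wells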
CHO parental Ca – counter-screen for OX1R antagonists: effect in parental CHO cells; parental CHO-K1, ATP-induced calcium, Fluo-8 fluorescence; inhibition, % at 5.6 µM; hit rate 0.63% among 330,000;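 active = inhibition above that plate's mean sample inhibition plus 3 SD, cut at about 26% in these data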;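 also: 0% = ATP-challenged DMSO wells and 100% = DMSO wells without ATP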
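test system = CHO parental line | reagent = ATP stimulus | measured by = intracellular calcium via Fluo-8 no-wash fluorescent dye | control set = ATP and no-ATP DMSO wells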
OX1R antag-2 – blocks the human orexin 1 receptor; inhibition, % at 6.6 µM; O43613; OX1R-expressing cells, FRET antagonist read-out; AID 485270; hit rate 1.8% among 330,000; in the data active = inhibition mostly above about 38%, no sharp cut-off; inactive = mostly below about 40%;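 also: 0% = agonist challenge alone and 100% = reference antagonist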
GPR7 antag – blocks human GPR7 receptor signaling; P48145; GPR7-expressing cells, fluorescence antagonist assay; inhibition, % at 4.4 µM; hit rate 1.1% among 290,000; AID 1861; in the data active = inhibition above about 16%, passing the limit was not always enough;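 also: cells stimulated with the agonist NPW; 0% = agonist with vehicle and 100% = vehicle without agonist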
Target sequence (P48145 whole entry, looked up): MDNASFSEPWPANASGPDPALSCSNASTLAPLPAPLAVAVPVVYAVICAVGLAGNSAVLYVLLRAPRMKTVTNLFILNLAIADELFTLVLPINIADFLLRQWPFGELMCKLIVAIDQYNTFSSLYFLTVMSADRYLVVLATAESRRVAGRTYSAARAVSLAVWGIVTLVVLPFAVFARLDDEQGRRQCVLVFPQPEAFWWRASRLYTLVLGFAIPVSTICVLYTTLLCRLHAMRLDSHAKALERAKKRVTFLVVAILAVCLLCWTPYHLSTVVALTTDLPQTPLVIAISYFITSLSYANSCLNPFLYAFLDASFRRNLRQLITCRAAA
TAAR1 antag – human TAAR1 antagonism; CHO RD-HGA16 TAAR1, Fluo-8 calcium fluorescence, antagonist; Q96RJ0; AID 624466; inhibition, % at 3 µM; hit rate 1.5% among 360,000;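 active = inhibition above a per-plate cutoff, the mean inhibition of test compounds on that plate plus 3 SD, cut at about 49% in these data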;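 also: 0% = DMSO plus EC80 beta-PEA response and 100% = DMSO alone without agonist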
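Assay system: CHO-derived RD-HGA16 cells stably expressing human TAAR1 plus Gα16. Timing: 140 s kinetic read after compound, 140 s after agonist. Technique: kinetic Fluo-8 calcium fluorescence measurement. Measure: % inhibition of agonist calcium response.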
TAAR1 ag – human TAAR1 agonism. Q96RJ0. CHO RD-HGA16 TAAR1, Fluo-8 calcium fluorescence; vehicle wells 0%, saturating PEA agonist 100%. AID 624467. hit rate 0.99% among 360,000. activation, % at 3 µM;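 active = activation above the mean activation of all test compounds in the run plus 3 SD, cut at about 38% in these data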
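Assay system: CHO-derived RD-HGA16 cells with stable Gα16 and human TAAR1; timing: 17-24 h seeding, 75 min 37 °C dye, 30 min RT; read-out: % activation from peak over basal fluorescence ratio, DMSO-to-PEA scaled; measured by: kinetic Fluo-8 calcium fluorescence; benchmarks: low control DMSO, high control PEA (EC100); doses: 3 µM single concentration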
GPR7 antag cf – confirmation of human GPR7 antagonists | GPR7-expressing cells, calcium fluorescence antagonist mode | inhibition, % at 4.4 µM | hit rate 52% among 2,400 | shares compounds with GPR7 antag; in the data active = inhibition above about 24%;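 also: stimulated with the GPR7 agonist NPW; 0% = agonist plus vehicle and 100% = vehicle alone without agonist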
MCHR1 antagonist – antagonizes human MCHR1, a GPR7 antagonist counter-screen; shares compounds with GPR7 antag; MCHR1-expressing cells, fluorescence antagonist assay; inhibition, % at 4.4 µM; hit rate 62% among 2,400; in the data active = inhibition above about 22%;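 also: 0% = vehicle with agonist and 100% = vehicle without agonist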
* marks the source's active call; other numbers are inactive results; · = no result given.

SMILES	OX1R antag-1	CHO parental Ca	OX1R antag-2	GPR7 antag	TAAR1 antag	TAAR1 ag	GPR7 antag cf	MCHR1 antagonist
COC(=O)C1=C(C)N(Cc2ccccc2C(F)(F)F)C(=NCc2cc(OC)c(OC)c(OC)c2)NC1c1ccccc1 (configuration not stated)	·	·	·	·	-7	11	·	·
Cn1c(/C=C/c2ccccc2[N+](=O)[O-])nc2ccccc2c1=O	·	·	·	-20	10	5	·	·
Cc1ccc(S(=O)(=O)NCCc2nnc3ccc(N4CCOCC4)nn23)cc1	·	·	·	·	-9	1	·	·
O=C(Nc1ccc2snnc2c1)Nc1cccc2ccccc12	6	27*	58*	36*	1	12	40*	77*
CCOC(=O)c1c(-c2ccccc2)oc2ccc(OCC(O)CNCCN(C)C)cc12 (configuration not stated)	-22	5	-1	72*	16	3	60*	69*
Fc1ccc(NC(=S)NCCc2ccccc2)c(F)c1F	17	-10	10	28*	13	25	8	55*
COc1ccc(S(=O)(=O)N2CCN(CC(=O)Nc3sccc3C(N)=O)CC2)cc1OC	-8	-21	2	·	26	10	·	·
CSc1nsc(SC)c1C(=O)N1CCN(S(=O)(=O)c2ccc(C)cc2)C1C (configuration not stated)	-39	-33	30	-1	47	9	·	·
Cc1cc(C)c(S(=O)(=O)NC2CC(C)(C)NC(C)(C)C2)cc1C	2	17	14	101*	0	2	-4	2
O=C(COC(=O)CCc1c[nH]c2ccccc12)Nc1ccc([N+](=O)[O-])cc1	-8	-3	30	26*	18	8	49*	41*
CCCCCCCCCCOC(=O)Cn1c(COc2ccccc2)[n+](C)c2ccccc21	73*	62*	11	71*	35	31	77*	94*
CC(=O)Nc1cc(NC(C)=O)cc(C(=O)N2CCCC3CCCCC32)c1 (configuration not stated)	-9	5	3	-3	-4	5	·	·
CCOc1ccc(NS(=O)(=O)c2ccc(C(=O)NCC(c3ccc(OC)cc3)N3CCCC3)cc2)cc1 (configuration not stated)	8	-21	6	·	21	23	·	·
Cc1nnc(NC(=O)CN2C(=O)NC3(CCCC3)C2=O)s1	-5	0	12	·	-29	2	·	·
COc1ccc(-c2noc(-c3csc([C@@H]4O[C@H](CO)[C@H](O)[C@H](O)[C@H]4O)n3)n2)cc1OC	·	·	·	·	0	0	·	·
O=C(NC1CCCCC1)C(c1ccccc1F)N(C(=O)c1csnn1)C1CCCC1 (configuration not stated)	-28	-22	24	23*	4	6	17	19
CC(C)Cc1ccc(C(C)C(=O)Nc2ccccc2O)cc1 (configuration not stated)	101*	82*	29	69*	92*	77*	89*	94*
COc1ccc(OC)c(CN2C(=O)c3ccccc3C2c2nnnn2C2CCCC2)c1 (configuration not stated)	·	·	·	·	-24	6	·	·
O=C(CSc1nnc(Cc2ccccc2)n1Cc1ccco1)NC1CCCC1	-15	-12	10	33*	-7	5	26*	13
Brc1ccc(CN2CCCc3nc(-c4ccccc4)ccc32)cc1	·	·	·	·	-5	-1	·	·
CCOc1ccccc1NC(=O)C1CCCN(S(=O)(=O)c2cccc3nsnc23)C1 (configuration not stated)	-7	-21	55	9	19	13	·	·
COc1cc(C(=O)NCCc2ccc(S(N)(=O)=O)cc2)ccc1OCc1c(C)noc1C	-5	-26	4	·	30	2	·	·
O=C(CCNS(=O)(=O)c1ccc(Br)s1)Nc1ccc(Cl)cc1	-13	-6	1	32*	22	12	32*	30*
COc1ccccc1N(C(=O)c1ccco1)C(C(=O)NC1CCCCC1)c1cc(OC)c(OC)c(OC)c1 (configuration not stated)	-23	-23	42*	34*	-5	-1	37*	9

Screening data deposited in PubChem by The Scripps Research Institute Molecular Screening Center.
